# Unmarked numbers belong to inactive results. Records with an inconclusive call do not appear. Activity calls are given as the source filed them.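 Rule for the calls, unless noted: active = growth inhibition above 25% in both replicates, a cutoff set 3 SD above the mean; inconclusive = above 25% in only one replicate; inactive = the rest.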
# Experiments:
# [1] = OD615 S. cerevisiae growth inhibition, permissive medium, pilot counter-assay, permissive growth control for S. cerevisiae lifespan shortening project (AID 705); conditions: OD615, 24 h, at 10 µM, hits give high values
# Method in brief: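 System – S. cerevisiae with engineered DeaD lifespan system · Buffer or medium – SC raffinose/galactose permissive medium · Schedule – cells pre-grown 4 h, then 24 h compound exposure, 30 °C humidified · Technique – culture turbidity as optical density at 615 nm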
# [2] = Restrictive medium S. cerevisiae growth inhibition, OD615, pilot screen of yeast lifespan reduction project, restrictive growth control (AID 706;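 active = growth inhibition above a set limit, 3 SD over mean compound inhibition, in both replicates, cut at about 43% in these data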;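 note: modified DeaD lifespan yeast strain shifted to restrictive glucose medium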); conditions: OD615, 48 h, at 10 µM, hits give high values
# Method in brief: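 Material: engineered S. cerevisiae DeaD strain / Medium: glucose-based CSMM-D restrictive medium / Compound: single dose of 10 µM compound final, 0.25% DMSO / Timing: 4 h pre-incubation, 48 h exposure at 30 °C / Technique: OD615 absorbance reading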
# [3] = viability gain of MRP-1-high H69AR cells under doxorubicin, pilot screen, MRP-1 activator project, CellTiter-Glo, duplicate (AID 807;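 active = viability increase at or above a cutoff of the median across tested compounds plus 3 SD, cut at about 8.5% in these data, passing the limit was not always enough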;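 note: compound pretreatment 18-22 h then 72 h combined with doxorubicin; 0% = doxorubicin alone and 100% = vehicle without doxorubicin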); conditions: H69AR viability with doxorubicin, CellTiter-Glo luminescence; at 10 µM; hits give high values
# [4] = growth suppression of beta-catenin knockout HCT116, pilot screen, human colon tumor cells (AID 823;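 active = cell viability at or below a set limit in both duplicate runs, the limit being the all-compound median minus 4 SD, cut at about 23% in these data, passing the limit was not always enough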;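 note: 0% = wells killed by 20 µM Hyamine and 100% = untreated DMSO cell wells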); conditions: CellTiter-Glo, 60 h, at 10 µM, hits give low values
# [5] = growth suppression of PTEN-deleted HCT116, pilot screen, cell-based, HCT116 clonal line, CellTiter-Glo (AID 824;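 active = viability at or below 27.92% in each of two runs, the all-compound median minus 4 SD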;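 note: 0% = 20 µM Hyamine control and 100% = vehicle cell control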); conditions: 60 h, at 10 µM, hits give low values
# [6] = inhibitors of the yeast RAM network, pilot screen, dse1pr::URA3 reporter, 5-FOA selection (AID 869;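 active = inhibition over a set limit, the all-compound mean plus 3 SD, in both replicate runs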;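 note: 0% = DMSO wells with no growth and 100% = 10 µM 1-NA-PP1 with full growth; RAM network block rescues cells from 5-FOA so hits raise OD615 growth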); conditions: S. cerevisiae dse1pr::URA3 5-FOA growth, OD615, 2 d; at 10 µM; hits give high values; strain carries analog-sensitive mutant Cbk1 kinase
# [7] = RAM signaling pathway blockade in yeast – S. cerevisiae, Pdr1DBD-CYC8 efflux-inhibited sensitized strain, primary screen (AID 1298;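 active = RAM network inhibition above 8.4% in each of two replicates, 3 SD over the compound average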;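 note: 0% = DMSO untreated cells without growth and 100% = 10 µM 1-NA-PP1 full growth; higher means more yeast growth rescued from 5-FOA killing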); conditions: S. cerevisiae cbk1-as DSE1-URA3 strain, 5-FOA growth OD615, 2 d; at 50 µM; hits give high values
Compound,growth inhibition [1] [%],growth inhibition [2],viability increase [3] [%],viability [4] [%],viability [5] [%],inhibition [6] [%],RAM network inhibition [7] [%]
O=C(NCCc1csc(-c2cccnc2)n1)c1ccc(Br)o1,1.56,10.1%,-2.6,107,97.3,0,2.18
O=C(O)C1CCCCN1S(=O)(=O)c1ccc(Cl)s1 (stereo not drawn),-2.17,1.02%,-1.27,101,97.3,0.505,-0.42
O=C(NCc1ccco1)c1nnc(Cc2ccc(F)cc2)o1,-18.4,-12.9%,-0.65,105,89.5,1.21,4.79
COc1cc(CN2CCN(CCOCCO)CC2)cc(OC)c1OC,-9.5,-8.52%,0.51,94.5,96.8,1.11,4.96
CS(=O)(=O)N1CCN(Cc2ccccc2C(F)(F)F)CC1,-19.1,-5.12%,0.93,91.1,94,-0.185,6.47
O=C(CN1CCOc2ccccc21)NCc1ccc(F)cc1,-29.5,2.98%,-5.89,91.4,85.8,0.305,-0.84
C/C(N)=C(/C#N)C(=O)CSc1n[nH]c(-c2ccccc2Br)n1,-8.32,8.69%,2.73,110,105,-0.48,-1.02
O=C(CC(c1ccccc1)c1ccccc1)Nc1ncn[nH]1,-5.6,9.86%,4.51,100,90.1,-0.035,3.78
O=C(C1CCN(S(=O)(=O)c2ccc(F)cc2)CC1)N1CCOCC1,-6.2,-6.82%,0.84,103,103,2.23,1.75
CSc1nnc2c(n1)OC(c1ccc(C(=O)O)cc1)N(C(C)=O)c1ccccc1-2 (stereo not drawn),-1,13.2%,0.23,102,96.6,1.57,3.34
CNc1ccc(OC(F)F)cc1C(=O)c1ccccc1,12.9,-4.32%,-2.34,89.8,92.9,0.685,2.22
CCC(=O)N=c1sc2c(C)cc(C)cc2n1CC(=O)OC,-9.96,-16.1%,-0.83,92.4,88.7,1.55,2.76
c1ccc(-c2cnc(-c3cccnc3)o2)cc1,0.08,7.29%,-4.72,95.5,94.4,2.12,1.68
CCOC(=O)C(C)n1cnc2c(nnn2-c2cccc(Cl)c2)c1=O (stereo not drawn),-4.37,-3.95%,1.78,102,92.6,2.58,4.24
CCOC(=O)c1[nH]c2ccccc2c1NC(=O)CC(C)(C)C,5.14,-9.95%,-3.69,99.4,96,1.65,1.45
Cn1c(Cn2c(=O)sc3ccccc32)nnc1SCC(=O)N1CCc2ccccc21,-8.97,-4.5%,-1.09,86.1,92.6,2.98,2.79
COc1ccc(-c2nc(CSCC(=O)N3CCC(C(N)=O)CC3)c(C)o2)cc1OC,-2.87,9.12%,-0.52,106,98.3,0.78,-0.72
O=C(NC1CCCC1)c1ccc(CS(=O)(=O)c2ccc(Br)cc2)o1,-3.78,-9.12%,-0.83,102,93.9,3.01,1.03
CN1CCN(CCNC(=O)c2cc3c(=O)n(C)c4ccccc4c3n2C)CC1,-12.9,-20%,-4.6,82.3,81.3,0.755,1.04
COc1cccc(C2CC(c3ccccc3C)n3nc(N)nc3N2)c1 (stereo not drawn),-7.81,7.97%,-2.32,107,86.5,0.35,8.21
CC1CC=C2C(C#N)=C(N)C(C#N)(C#N)C(c3cccs3)C2C1 (stereo not drawn),-11,-6.39%,-4.25,85.5,85.7,2.66,3.84
COc1cc(OC)cc(OCC(O)Cn2cnc3cc(C)c(C)cc32)c1 (stereo not drawn),-4.53,-8.79%,-5.24,80.2,80.3,1.33,-0.82
CCCc1nc(SCC(=O)NCc2ccc3c(c2)OCO3)c2c(=O)n(C)c(=O)n(C)c2n1,1.28,7.41%,-6.51,61.1,57.5,2.25,5.66
CC(C)CCNC(=O)c1ccc2c(c1)N(Cc1ccccc1)C(=O)CS2=O (stereo not drawn),-0.755,4.24%,1.95,104,94,0.275,1.41
CCN(CC)C(=O)Nc1cnc2ccccc2c1,-17.2,-8.12%,-2.72,93.5,96.4,0.115,5.38

Compound,growth inhibition [1] [%],growth inhibition [2],viability increase [3] [%],viability [4] [%],viability [5] [%],inhibition [6] [%],RAM network inhibition [7] [%]
CCN(CC)S(=O)(=O)c1cccc(-c2nnc(SCc3nnc(-c4cccs4)o3)n2N)c1,5.53,46.4% (active),0.28,86.5,92.5,1.85,3.12
C=CCNC(=O)COc1ccc(Br)cc1Cl,-15.7,-6.88%,1.27,99,91.2,1.36,9.74
CC1=C(NCCc2ccccc2)CCC1=O,1.6,-14.4%,-2.97,92,86.2,1.74,2.7
CCOC(=O)c1ccccc1N1C(=O)CSC1=S,-22.3,-19.6%,-4.62,96,91.1,1.11,0.73
COc1cc(C(=O)NCCc2cn3ccccc3n2)cc(OC)c1OC,-9.42,-6.93%,-2.78,98.4,95.9,2.1,2.62
C=C(C)Cn1c(COc2ccccc2)nnc1SCC(=O)O,-9.65,-7.02%,-4.09,89.7,90.6,0.3,0.88
COc1cccc(-c2nnc(SCC(=O)N3CC(C)CC(C)C3)o2)c1 (stereo not drawn),-6.77,-0.75%,-3.25,98,90.5,0.535,0.7
O=C(CSc1nnc(Cn2c(=O)sc3ccccc32)n1-c1ccccc1)N1CCCCCC1,-11.3,-4.95%,-2.95,91.7,81.7,2.22,6.65
Cn1c(=O)c2c(nc(CN3CCOCC3)n2CCc2ccccc2)n(C)c1=O,-8.53,-15.8%,3.73,95,94.7,1.48,0.56
COc1ccc(N2CCN(C(=O)c3ccc4c(c3)OCO4)CC2)cc1,-2.83,14.7%,-0.77,97.8,100,2.04,0.86
COc1ccccc1Cc1nc(-c2ccc(Br)o2)no1,-0.335,6.17%,-3.52,97.4,85.8,2.08,5.63
CC1CC(C)CN(C(=O)CSc2nnc(-c3ccc(Cl)cc3)o2)C1 (stereo not drawn),-0.98,-3.64%,1.73,94.1,89.2,1.4,7.35
CCC(C)Sc1nc2c(cnn2-c2ccc(C)c(C)c2)c(=O)[nH]1 (stereo not drawn),-5.49,1.98%,-3.4,73,75.9,3.72,-0.06
Cc1cc(C(=O)NCc2ccco2)cs1,-6.77,-6.79%,-2.37,106,99.9,2.28,-0.32
CC1CCCN(C(C(=O)Nc2ccc3c(c2)OCO3)c2ccccc2)C1 (stereo not drawn),-8.14,5.27%,-3.45,79.6,79.4,1.85,1.67
COc1ccccc1N(CC(=O)Nc1ccc2c(c1)OCO2)S(=O)(=O)c1ccccc1,-5.44,-18.2%,-0.47,73.7,84,0.8,8.21
CCOC(=O)c1nc2nc(C)cc(=O)n2[nH]1,-14.5,-7.54%,0.46,105,97.7,0.96,4.54
O=S(=O)(c1ccc(Oc2ccc(S(=O)(=O)N3CCOCC3)cc2)cc1)N1CCOCC1,-21.5,-21.2%,-1.32,82.7,87.6,4.01,4.04
CCN=C1SC(CC(=O)NC(N)=O)C(=O)N1CC (stereo not drawn),-12.5,-17.8%,0.51,101,101,1.3,1.66
CC(C)CC(NS(=O)(=O)c1ccc2c(c1)oc(=O)n2C)C(=O)NCc1cccnc1 (stereo not drawn),-0.43,15.8%,-0.08,112,98.9,1.82,0.99
CCOc1ccc(CCNC(=O)c2oc3c(c2C)-c2[nH]ncc2CC3)cc1OCC,-11.9,-11.6%,-2.93,105,92.7,1.57,9.8
CCOC(=O)C1=C(C)NC(=O)NC1c1cn(-c2ccccc2)nc1-c1cccs1 (stereo not drawn),-10.2,-0.16%,-0.43,75.2,72.2,1.46,3.87
O=C(c1ccc(N2CCCCS2(=O)=O)cc1)N1CCN(c2ccc(N3CCOCC3)nn2)CC1,3.18,14.7%,-0.03,105,106,0.09,1.25
COCCNC(=O)CS(=O)Cc1nc(-c2ccccc2C)oc1C (stereo not drawn),-8.16,5.6%,-0.56,100,98,0.23,2.05

# Source: PubChem BioAssay
